# HSP90 inh = HSP90 inhibitors, primary screen, cell lysate, luminescence | Heat shock protein HSP 90 (rabbit reticulocyte lysate; luciferase refolding) | inhibition, % at 5.6 µM | AID 1789, 2009 | Rabbit reticulocyte lysate, luciferase refolding luminescence, 3 h | hit rate 0.91% among 290,000;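 active = inhibition above the screen-wide mean plus 3 SD, computed separately per campaign, cut at about 16% in these data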;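 note: inhibitors lower the luminescence because luciferase stays unfolded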
# FID counter = compounds displacing fluorescent DNA intercalator, primary screen, artefact control for HCV NS3 helicase inhibitor project, biochemical, FID fluorescence; DNA fluorescent intercalator displacement; inhibition, % at 7.9 µM; hit rate 0.17% among 290,000; in the data active = inhibition above about 37%;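 note: higher means more ethidium bromide displaced from hairpin DNA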
# NS3 helicase inh = inhibitors of HCV NS3 helicase, primary screen, biochemical, Cy5 molecular beacon fluorescence; Hepatitis C virus NS3 helicase; NS3 helicase DNA unwinding; inhibition, % at 10.9 µM; hit rate 0.56% among 290,000;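 active = inhibition above the mean of all tested compounds plus 3 SD, set per campaign, cut at about 35% in these data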
#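 System: NS3 helicase fragment of HCV / Schedule: 1 h at 25 °C / Control set: DMSO alone as 0% and 110 µM thioflavine S as 100% / Reagent: Cy5/quencher beacon DNA duplex and ATP to start / Technique: Cy5 fluorescence / Replication: singlicate / Evaluation: % inhibition of end-to-start signal ratio versus controls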
# HCV core dimer = inhibitors of HCV core protein dimerization, primary screen, biochemical, TR-FRET, high-throughput; TR-FRET GST/Flag-core106 dimerization, 1536-well; inhibition, % at 5 µM; hit rate 0.33% among 300,000;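 active = inhibition above the mean of all tested compounds plus 3 SD, set per screening campaign, cut at about 45% in these data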
#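 Test system: GST/Flag-tagged HCV core106 proteins; Medium: KF-containing HEPES buffer, pH 7.45, DTT, CHAPS, BSA; Times: compound-protein-antibody incubation 4 h at 22.5 °C; Detection: TR-FRET 671 and 617 nm emission; Benchmarks: wells lacking GST-core106 and wells with excess unlabelled core106.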
# HSF1 activator = HSF-1 activators, primary screen, NIH3T3-HGL cells, MG132 stress, luminescence, single point; NIH3T3-HGL HSF-1 luciferase reporter, 8 h; 100% = twice DMSO control signal; activation, % at 9 µM; hit rate 1.7% among 300,000;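 active = mean replicate activation of at least 50% with a set share of replicates each reaching 50%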
# HSF1 inhib = HSF1 inhibitors in luciferase reporter cells, primary screen, cell-based, NIH3T3, luminescence. NIH3T3-HGL HSE-luciferase, MG132-induced, luminescence 8 h; active compounds read low. activity change, negative = inhibition, % at 7.5 µM (by protocol). hit rate 0.77% among 300,000. AID 2098, 2009;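 active = more than half of replicate wells show activity change below -50%, luminescence cut by over half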;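 note: luciferase reports HSF-1 transcriptional activity via heat shock element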
# Numbers stand for hits; i = inactive; nt = no result shown. A selection: hits, their analogues and other compounds. The true share with any hit is near 3.9%.
SMILES,HSP90 inh,FID counter,NS3 helicase inh,HCV core dimer,HSF1 activator,HSF1 inhib
CCOc1cc(C(=S)N2CCOCC2)ccc1OS(=O)(=O)c1ccccc1,i,i,i,i,i,i
Cc1cc(C)n2nc(C(=O)Nc3ccc4c(c3)OCO4)nc2n1,i,i,i,47,i,i
COC(=O)c1cc(NC(=O)c2ccccc2F)cc(C(=O)OC)c1,i,i,i,i,i,i
O=C1C2Sc3[nH]c(=O)sc3C(c3cc([N+](=O)[O-])ccc3O)C2C(=O)N1c1ccccc1 (centres undefined),i,i,i,i,i,i
COc1ccc(CCNC(=O)COc2ccc(N(C)S(=O)(=O)c3ccc(C)cc3)cc2)cc1,i,i,i,i,53,i
CC1CCC/C(=C\Nc2ccc(O)cc2)C1=O (centres undefined),i,i,i,i,i,i
CCn1nc(C)cc1C(=O)N(C)C1CCCN(Cc2ccccc2F)C1 (centres undefined),i,i,i,i,i,i
Cc1ccc(CC(=O)CCc2ccccc2)cc1,nt,nt,nt,i,i,i
C/C(=N\N1CCN(C2c3ccccc3-c3ccccc32)CC1)c1cccnc1,i,i,i,i,i,i
CCOC(=O)N1CCN(C(=O)c2ccccc2N(Cc2ccccc2)S(=O)(=O)c2ccccc2)CC1,i,i,i,i,i,i
Cn1cc(CN2CCC(n3nccc3NC(=O)CCCc3ccccc3)CC2)cn1,i,i,i,i,i,i
O=C(N/N=C/c1ccc(Cl)cc1Cl)c1cccc(F)c1,i,i,i,i,56,i
O=C(Nc1c(Cl)cc(Cl)cc1-c1nc2ccccc2s1)c1ccc(Br)o1,i,i,i,i,i,i
CCOC(=O)COc1ccccc1/C=C\[N+](=O)[O-],i,i,i,i,i,-61
CCOC(=O)N1CCN(CC(O)COC2CC(C)CC(C)(C)C2)CC1 (centres undefined),i,i,i,i,i,-84.5
CC1(c2nnc(-c3ccc(F)cc3)o2)CC(c2cccc(Cl)c2)=NO1 (centres undefined),nt,nt,nt,i,i,i
Cc1cc(C)nc(N2CCCC(C(=O)Nc3ccc4nc(C)c(C)nc4c3)C2)n1 (centres undefined),i,i,i,i,57,i
O=C(CSc1ccccc1)Nc1cccc(NC(=O)c2ccco2)c1,i,i,i,i,i,-68
O=C(NC1CCCCC1)C(c1ccco1)N(C(=O)c1csnn1)c1ccc(Cl)cc1 (centres undefined),i,i,i,i,i,-88.9
COc1ccc(C2N(C(=O)CN3CCCC3)CCCN2S(=O)(=O)c2ccccc2)cc1 (centres undefined),i,i,i,i,105,i
Clc1ccc(-c2nc(NCCCN3CCOCC3)c3ccccc3n2)cc1,i,48,i,i,i,i
NCCc1nc(-c2ccccc2)cs1,i,i,i,i,i,i
CN(CC(=O)Nc1cccc(F)c1)C(=O)Cn1c(=O)cnc2ccccc21,nt,nt,nt,i,i,i
Cc1ccc(-n2nc3c(=O)n(CC(=O)NCCC4=CCCCC4)nc(C)c3c2C)cc1,i,i,i,i,i,i
Cc1ccc(NC2=NCC(Cc3ccc(Br)cc3)S2)cc1 (centres undefined),i,i,i,i,i,i
SMILES,HSP90 inh,FID counter,NS3 helicase inh,HCV core dimer,HSF1 activator,HSF1 inhib
FC(F)(F)c1cc(-c2ccccc2)nc2nc(N3CCOCC3)sc12,i,i,i,i,i,i
CC1=CC2=NC(=O)/C(=C\c3cccn3CCOc3cccc(C)c3)C(=N)N2O1,i,i,i,i,i,i
Cc1csc(C2=C(O)CN(c3ccc4c(c3)OCCOCCOCCOCCO4)C2=N)n1,i,i,i,nt,nt,nt
CCOC(=O)CN1CC23C=CC(O2)C(C(=O)NC2CCCCC2)C3C1=O (centres undefined),i,i,i,i,i,-89
O=C(Cn1c(NCCCO)nc2ccccc21)c1ccco1,16,i,i,i,i,i
O=C1/C(=C/c2ccccc2Cl)SC(=S)N1CCC(=O)N1CCCCC1CCO (centres undefined),i,i,i,i,68,i
CCOC(=O)c1c(C)[nH]c(C)c1S(=O)(=O)N1CCN(c2cccc(C)c2)C(C)C1 (centres undefined),i,i,i,i,87,i
CCc1ccc2nc(N(CCCN(C)C)C(=O)c3ccc(C(=O)c4ccccc4)cc3)sc2c1,i,38,i,i,i,i
N#Cc1cccc(NCC(=O)Nc2ccc3c(c2)OCCO3)c1,i,i,i,i,68,i
Cc1nc2ccc(NC(=O)c3sccc3C)cc2s1,i,i,i,i,61,i
COc1ccc([C@@]23Oc4cc(OC)cc(OC)c4[C@]2(O)[C@H](O)[C@H](C(=O)N(C)C)[C@H]3c2ccccc2)cc1,nt,nt,nt,nt,88,88
Cn1cc(NC(=O)OCc2ccc(Cl)cc2)c(C(F)(F)F)n1,i,i,i,i,56,i
CCCCN(C(=O)COc1ccc(C)cc1OC)c1c(N)n(CCC)c(=O)[nH]c1=O,i,i,i,i,i,-69
O=C(Nc1ccc2nsnc2c1)N1CCCCC1,i,i,i,i,i,i
CCN(CC)C(=S)SCC(=O)NC12CC3CC(CC(C3)C1)C2,i,i,i,i,i,i

# From PubChem BioAssay
